Assay outcomes as filed in PubChem.
Vif inh – HIV Vif inhibition | HEK293T cells, Vif self-association by quenched fluorescence, imaging, 24 h | inhibition, % at 7.49 µM | hit rate 0.35% among 340,000 | AID 602346; in the data active means inhibition above about 50%, passing the limit was not always enough; inconclusive means no clear call, values can overlap the other calls; inactive means below about 31%
Ecoli rRNA inh – inhibits bacterial ribosomal RNA function over humanized ribosomes | GFP signal change (wild-type ribosome), % (no concentration beside the values) | hit rate 1.6% among 350,000 | E. coli WT GFP vs humanized-ribosome RFP mutants, fluorescence, 24 h; active compounds read low; DMSO median 0, no signal -100;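 active means significant combined selectivity score with lowered wild-type GFP, culture density cut under 30%, mutant RFP and density less affected; inactive means any of these conditions unmet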
HIV Env fusion – HIV envelope-mediated fusion inhibition. HeLa-JRFL Env/CEM21 cell fusion, luciferase. hit rate 1.1% among 360,000. AID 651610. inhibition, % at 12.3 µM;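 active means mean replicate inhibition score of at least 50 and every replicate individually at or above 50; inconclusive means only one of the two criteria met; inactive means mean below 50 and not all replicates reaching 50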
S100A4 inh HTS – inhibitors of human S100A4 binding to myosin IIA peptide; P26447; S100A4/TAMRA-MyoIIA peptide fluorescence polarization; inhibition, % at 10.7 µM; hit rate 0.14% among 360,000; AID 652163;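 active means mean inhibition of at least 70% across replicates, with every replicate also reaching that level; inconclusive means mean inhibition reaches 70% but some replicates fall short; inactive means mean inhibition below 70%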
Target sequence (P26447 whole entry, looked up): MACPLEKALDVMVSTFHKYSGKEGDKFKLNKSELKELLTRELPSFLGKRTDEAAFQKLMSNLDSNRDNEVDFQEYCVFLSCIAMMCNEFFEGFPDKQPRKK
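Compound dosing: one dose per compound; test system: human S100A4 monomer with TAMRA-labelled myosin IIA peptide; probe or stimulus: TAMRA-labelled myosin IIA heavy-chain peptide probe, 5 nM; medium: HEPES buffer with Ca2+, pH 7.2; schedule: 5 min incubation before reading; benchmarks: neutral control DMSO, positive control TFP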
FN deposit inh – fibronectin deposition inhibition; AH1F fibroblasts, Alexa488-fibronectin deposition fluorescence, overnight; inhibition, % at 12.6 µM; hit rate 0.086% among 350,000;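 active means mean inhibition across replicates of 30% or more, regardless of how many single replicates reach that level; inconclusive means mean under 30% yet at least half of replicates reach 30%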
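Material: AH1F fibroblasts assembling fluorescent fibronectin matrix; amount: 10000 AH1F cells/well; medium: DMEM, 2% serum; reagent: Alexa488-fibronectin, 24 nM final in well; dosing: single compound dose, delivered by pin transfer; incubation: 1 h adhesion, overnight exposure; detection: fluorescence after three HBSS washes, excitation 485 nm, emission 525 nm; measure: fibronectin deposition inhibition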
miR-122 sensor – miR-122 inhibition in Huh7 cells | activation (reporter increase), % at 12.5 µM | hit rate 0.3% among 340,000 | Huh7 miR-122 Renilla luciferase sensor, 48 h; neutral wells = 0, positive control = 100;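 active means mean replicate activation score at least 90 and every replicate individually at or above 90; inconclusive means only one of the two criteria met; inactive means neither criterion met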;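 further: higher luciferase means less miR-122 activity so hits act as miR-122 inhibitors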
Of the large screens only hits and unclear results are named; the others gave an inactive call; [ ] = dose if it differs, or a comment. This is a sample that favours compounds with a hit; in the whole collection about 2.6% have one here.

Cc1cc(C)cc(-n2c(SC(C)C(=O)NCc3ccc4c(c3)OCO4)nc3ccccc3c2=O)c1 (stereo unspecified)	HIV Env fusion 64 (no result: Ecoli rRNA inh, miR-122 sensor)
Cc1noc(C)c1S(=O)(=O)Nc1ccc2c(c1)CC(=O)N([C@@H](C)CO)C[C@H](C)[C@H](CN(C)Cc1ccncc1)O2	none (no result: Vif inh, FN deposit inh)
COc1ccc(C2=NOC(C(=O)NCc3ccc(F)cc3)C2)cc1OC (stereo unspecified)	none (no result: HIV Env fusion, FN deposit inh)
C[C@H]1CN([C@@H](C)CO)C(=O)c2c(c3ccccc3n2C)-c2ccccc2CO[C@H]1CN(C)C(=O)Nc1cccc(F)c1	HIV Env fusion 88.0 (no result: Vif inh, miR-122 sensor)
COc1ccc(Cn2c(-c3ccc(C)cc3)c[n+]3ccccc23)cc1	Ecoli rRNA inh -34.2
COc1ccc(Cc2c(-c3ccc(OC)c(OC)c3)nc3ccc(C)cn23)c(C)c1	Ecoli rRNA inh -32.5 (no result: Vif inh)
CC(C)(C)OC(=O)CC[C@@H](C(=O)N1CCN(C(=O)OC(C)(C)C)CC1)n1cc(C(Cc2ccc(O)cc2)NC(=O)OC(C)(C)C)nn1 (stereo partly specified)	HIV Env fusion 61.7
CC(C)NC(=O)N(C)C[C@H]1Oc2ccc(NC(=O)Cc3ccccc3)cc2C(=O)N([C@H](C)CO)C[C@H]1C	none (no result: Vif inh, HIV Env fusion, FN deposit inh)
Cc1cccc(-n2cc(CNCCN3CCOC3=O)c(-c3cccc(F)c3)n2)c1	none
CC(=O)Nc1cccc2c1O[C@@H](CN(C)C(=O)OC(C)(C)C)[C@@H](C)CN(C)C2=O	none (no result: Vif inh, HIV Env fusion, S100A4 inh HTS, miR-122 sensor)
Cc1ccc(-c2cnc3c(Nc4cccc(OC(F)(F)C(F)F)c4)nccn23)cc1	HIV Env fusion 61
CC(=O)C1=C(C)N(Cc2ccc(Cl)cc2)C(=S)NC1c1cccc(Br)c1 (stereo unspecified)	HIV Env fusion 70 (no result: Vif inh, miR-122 sensor)
O=C1c2ccccc2C(c2nnnn2Cc2ccccc2)N1CCc1ccccc1F (stereo unspecified)	Ecoli rRNA inh -21 (no result: Vif inh, miR-122 sensor)
O=C(CSc1nc2ccccc2c(=O)n1CCCN1CCOCC1)Nc1ccc(F)c(Cl)c1	HIV Env fusion 70.8
CSc1nsc(N/N=C/c2ccc3c(c2)OCO3)c1C#N	Ecoli rRNA inh -29 (no result: miR-122 sensor)
C[C@@H]1CN([C@H](C)CO)S(=O)(=O)c2ccc(Br)cc2O[C@@H]1CN(C)Cc1ccncc1	none (no result: Vif inh)
COc1ccccc1C#Cc1ccc2c(c1)O[C@H](CN(C)Cc1ccncc1)[C@H](C)CN([C@@H](C)CO)S2(=O)=O	none (no result: Vif inh, FN deposit inh)
CC(C)CN1CCN=C1Nc1ccccc1	none
O=C(Nc1sc2c(c1C(=O)O)CCCCC2)c1ccco1	miR-122 sensor 208 (no result: Ecoli rRNA inh, S100A4 inh HTS)
Cc1ccc(/C=C2\SC(=S)N(CCCC(=O)Nc3ccccc3C(=O)O)C2=O)cc1	HIV Env fusion 68 (no result: FN deposit inh)
O=C1c2ccccc2C(c2nnnn2Cc2ccccc2)N1Cc1cccs1 (stereo unspecified)	Ecoli rRNA inh -26 (no result: Vif inh, miR-122 sensor)
COc1ccc(/C=C2/SC(=S)N(CCCC(=O)Nc3ccccc3C(=O)O)C2=O)cc1	none
Cc1ccc(S(=O)(=O)N(C)C[C@H]2OCCCC[C@@H](C)Oc3ccc(NS(=O)(=O)c4ccccc4)cc3C(=O)N([C@@H](C)CO)C[C@@H]2C)cc1	none (no result: Vif inh, FN deposit inh)
COc1ccc(S(=O)(=O)Nc2ccc3c(c2)CC(=O)N([C@@H](C)CO)C[C@@H](C)[C@@H](CN(C)S(=O)(=O)c2cccs2)O3)cc1	none (no result: Vif inh)
C=C(C)Cn1c2ccc(NC(=S)NCc3ccccc3F)cc2c(=O)n1C	Ecoli rRNA inh -23
COc1cc(C(=O)NNC(=S)NC(=O)/C=C/c2ccccc2)cc(OC)c1OC	Ecoli rRNA inh -14.9
COc1cccc(S(=O)(=O)Nc2ccc3c(c2)OC[C@@H](C)N(Cc2ccccc2F)C[C@@H](C)[C@@H](OC)CN(C)C3=O)c1	none (no result: Vif inh, miR-122 sensor)
O=S(=O)(N[C@H]1CC[C@@H](CCn2cc(-c3cccnc3)nn2)O[C@H]1CO)c1ccccc1	none (no result: Vif inh, FN deposit inh, miR-122 sensor)
C[C@H]1CCCCO[C@H](CN(C)C(=O)CCC(F)(F)F)[C@@H](C)CN([C@@H](C)CO)C(=O)c2cc(NC(=O)CCCN(C)C)ccc2O1	none (no result: Vif inh, S100A4 inh HTS)
O=C1CSc2ccc(S(=O)(=O)NCc3ccc(Cl)cc3)cc2N1	Ecoli rRNA inh -30 (no result: miR-122 sensor)
CC(C)(C)NC(=O)C(c1ccc(O)cc1)N(Cc1ccc2c(c1)OCO2)C(=O)CCl (stereo unspecified)	Vif inh 80 (no result: Ecoli rRNA inh)
C[C@H]1CN([C@@H](C)CO)C(=O)c2cc(NC(=O)CCCCCC(=O)Nc3ccccc3N)ccc2O[C@@H]1CN(C)S(=O)(=O)c1cn(C)cn1	none (no result: Vif inh, HIV Env fusion, FN deposit inh, miR-122 sensor)
O=C(O)c1ccc(Oc2ccc(C(F)(F)F)cn2)cc1	none
N#Cc1ccc(S(=O)(=O)N2CCCCC2c2cc(C(=O)Nc3cccc4c3CCCC4)no2)cc1 (stereo unspecified)	HIV Env fusion 60 (no result: FN deposit inh)
Cc1ccc(C2Oc3ccccc3C3=C2C(c2cccs2)n2ncnc2N3)cc1 (stereo unspecified)	HIV Env fusion 102 (no result: Ecoli rRNA inh, S100A4 inh HTS)
CCN(CC)c1ccc(NC(=O)CCCCC(=O)Nc2ccc(N(CC)CC)cc2)cc1	HIV Env fusion 61.2
COc1ccccc1S(=O)(=O)N(C)C[C@H]1Oc2cc(C#CCC(C)C)ccc2S(=O)(=O)N([C@H](C)CO)C[C@@H]1C	none (no result: Vif inh, FN deposit inh)
COc1ccc(OC)c(/C(O)=C/C(=O)C(=O)Nc2cc(C)cc(C)c2)c1	none (no result: Ecoli rRNA inh, S100A4 inh HTS)
CCc1ccc(/C=C2\SC(=S)N(CCCC(=O)Nc3ccccc3C(=O)O)C2=O)cc1	none (no result: miR-122 sensor)
Cc1cccc(Nc2nc(-c3c(C)nc4ccccn34)cs2)c1	HIV Env fusion 92 (no result: Ecoli rRNA inh, S100A4 inh HTS)
CO[C@H]1CN(C)C(=O)c2ccc(NC(=O)C3CC3)cc2OC[C@H](C)N(C(=O)Cc2ccccn2)C[C@@H]1C	none (no result: Vif inh, HIV Env fusion, miR-122 sensor)
O=C1C=C(Nc2ccc(O)cc2)C(=O)c2ccccc21	FN deposit inh 47.2
COc1ccc(C2/C=C\CN(S(=O)(=O)c3cccc4cccnc34)CC(=O)N2Cc2ccc(F)cc2)cc1 (stereo unspecified)	S100A4 inh HTS 91.4
Cc1cc(C(=O)Nc2nc(-c3ccccn3)cs2)ccc1[N+](=O)[O-]	Ecoli rRNA inh -29.2, HIV Env fusion inconclusive (no result: miR-122 sensor)
COc1ccc(S(=O)(=O)NCCN2CCOCC2)c(C)c1C	none
C[C@H](CO)N1C[C@H](C)[C@@H](CN(C)S(=O)(=O)c2ccccc2)Oc2ncc(/C=C/c3ccccc3)cc2C1=O	none (no result: Vif inh)
COc1ccc(S(=O)(=O)Nc2cccc3c2O[C@H](CN(C)C(=O)Nc2ccc4c(c2)OCO4)[C@H](C)CN([C@@H](C)CO)C3=O)cc1	none (no result: Vif inh)
CN1c2ccc(-c3cccc(C#N)c3)cc2[C@@H]2[C@@H](CCN2S(=O)(=O)c2ccccc2)[C@@H]1CO	none (no result: Vif inh, HIV Env fusion)
Cc1ccccc1-c1cnc2c(c1)C(=O)N([C@H](C)CO)C[C@@H](C)[C@H](CN(C)Cc1ccccc1F)O2	miR-122 sensor 121[16.7 µM] (no result: Vif inh)
CC(C)CC#Cc1ccc2c(c1)O[C@@H](CN(C)S(=O)(=O)c1cccc(F)c1)[C@@H](C)CN([C@@H](C)CO)S2(=O)=O	HIV Env fusion 77[16.7 µM] (no result: Vif inh, Ecoli rRNA inh, FN deposit inh)
CCCC(=O)N1CC2(CN(S(C)(=O)=O)C2)c2c([nH]c3cc(OC)ccc23)[C@@H]1CO	none (no result: Vif inh, HIV Env fusion, FN deposit inh, miR-122 sensor)
COc1cccc(NC(=O)CSc2nc3c(sc4ccccc43)c(=O)n2CCCN2CCCC2)c1	none
C[C@@H]1CCCCO[C@@H](CN(C)C(=O)C2CCCCC2)[C@@H](C)CN([C@H](C)CO)C(=O)c2cc(NC(=O)Nc3cccc4ccccc34)ccc2O1	S100A4 inh HTS 108 (no result: Vif inh, FN deposit inh)
